# Bioassay records (PubChem BioAssay)
# The list is not random: actives were taken first. Their share in the collection is about 3.8%.
# hERG protect = hERG (human) protection from proarrhythmic block; CHO-hERG, FluxOR thallium flux, dofetilide IC70 present; hit rate 0.51% among 310,000; AID 1511; Q12809; activation (rescue from dofetilide block), less the hit threshold, % at 10 µM;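 active = activation above the mean of controls blocked by dofetilide plus 5 SD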;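 also: thallium influx through hERG after potassium depolarization seen as dye fluorescence rise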
# KCNQ1 inh = human KCNQ1 channel inhibition | P51787 | CHO-K1 KCNQ1, FluxOR thallium flux fluorescence; hits give high values | B-score at 10 µM | hit rate 1.3% among 310,000;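 active = compounds whose thallium flux B-score, printed positive for inhibition, exceeds three library SD while starting fluorescence stays within three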;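 also: channel opened by potassium depolarization with thallium stimulus after 20 min compound exposure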
# Target sequence (P51787 whole entry, looked up): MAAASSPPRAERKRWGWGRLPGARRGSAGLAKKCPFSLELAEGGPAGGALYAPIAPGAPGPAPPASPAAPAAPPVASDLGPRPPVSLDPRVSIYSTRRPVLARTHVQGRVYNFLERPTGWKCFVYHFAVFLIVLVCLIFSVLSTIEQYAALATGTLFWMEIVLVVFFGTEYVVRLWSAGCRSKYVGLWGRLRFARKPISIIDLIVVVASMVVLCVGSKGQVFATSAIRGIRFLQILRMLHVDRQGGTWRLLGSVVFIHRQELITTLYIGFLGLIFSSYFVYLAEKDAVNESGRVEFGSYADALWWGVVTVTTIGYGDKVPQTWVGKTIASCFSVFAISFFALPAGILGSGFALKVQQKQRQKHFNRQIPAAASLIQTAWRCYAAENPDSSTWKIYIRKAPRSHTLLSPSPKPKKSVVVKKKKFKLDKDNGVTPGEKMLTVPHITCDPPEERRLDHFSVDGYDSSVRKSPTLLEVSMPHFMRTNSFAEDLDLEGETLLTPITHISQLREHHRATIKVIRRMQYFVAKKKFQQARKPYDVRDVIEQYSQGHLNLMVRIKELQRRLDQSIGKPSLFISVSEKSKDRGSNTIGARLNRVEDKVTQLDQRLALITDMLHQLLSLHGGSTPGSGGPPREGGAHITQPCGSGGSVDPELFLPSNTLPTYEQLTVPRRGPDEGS
# Kir21 inh = Kir2.1 (mouse) channel inhibition | P35561 | HEK293-Kir2.1, FluxOR thallium flux fluorescence; hits give low values | B-score at 10 µM | hit rate 0.85% among 310,000 | AID 1672;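 active = fluorescence ratio B-score at or below minus 3 SD of library scores, with starting-brightness B-score within 2 SD, cut at about -4.2 in these data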;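 also: channel flux triggered by added potassium and thallium sulfate stimulus; B-score of peak minus minimum fluorescence over baseline after thallium stimulus; more negative B-score means stronger Kir2.1 block with less thallium influx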
# KCNK3 block = human KCNK3 channel inhibition, primary screen. O14649. hit rate 0.84% among 340,000. CHO-KCNK3 thallium flux, FluxOR fluorescence; hits give low values. B-score at 10 µM;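 active = B-score under library mean minus 4 SD, starting fluorescence ratio at most library mean plus 5 SD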;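 also: more negative B-score means stronger inhibition of thallium flux through KCNK3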
# KCNK9 inh = blocks the human KCNK9 two-pore domain potassium channel; Q9NPC2; HEK293 KCNK9, FluxOR thallium flux fluorescence; hits give low values; B-score at 10 µM; hit rate 1.2% among 310,000; AID 488922;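 active = ratio B-score over 3 SD below the library mean, with starting fluorescence within 5 SD of its mean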;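 also: negative B-score means less thallium flux so channel inhibition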
# KCNQ1 act = potentiators or activators of human KCNQ1 potassium channel; CHO-K1 KCNQ1, thallium flux FluxOR fluorescence; hits give high values; B-score at 10 µM; hit rate 0.35% among 310,000;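 active = fluorescence ratio B-score, a plate-corrected score, at least three library SD, with initial intensity B-score within 5 SD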
#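 Assay system: stable KCNQ1 CHO-K1 line; medium: assay buffer, equal DMSO in all wells; timing: 90 min dye loading and 20 min compound exposure, both at room temperature; technique: kinetic FluxOR thallium fluorescence, 10-s 1-Hz baseline, 110-s post-stimulus read; read-out basis: B score of baseline-normalized fluorescence ratio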
# KCNK9 inh conf = confirmation of human KCNK9 potassium channel inhibitors. shares compounds with KCNK9 inh. HEK293 KCNK9 cells, FluxOR thallium flux fluorescence. inhibition, % at 10 µM. hit rate 43% among 4,900;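 active = thallium signal inhibited by more than 5 SD of the compound-free buffer control wells, on both duplicate plates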;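 also: 0% = assay buffer control wells without compound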
# Kir2-1 spec = tests whether KCNK9 modulators also affect mouse Kir2.1; shares compounds with KCNK9 inh; Kir2.1 cells, FluxOR thallium flux fluorescence; inhibition, % at 10 µM; hit rate 4% among 4,900; AID 492993;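 active = thallium signal drop more than 5 SD beyond the mean of the no-compound control wells, seen in both duplicate plates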;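 also: signal is fluorescence rise after thallium addition divided by baseline fluorescence; plate controls were assay buffer only for no effect and full block by chlorpromazine control for full effect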
# HEK293 Tl ctr = non-induced cell nonspecific activity of KCNK9 modulators; inhibition, % at 10 µM; hit rate 40% among 4,900; shares compounds with KCNK9 inh; non-induced KCNK9-HEK293, FluxOR thallium flux; AID 492997;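 active = thallium signal drop beyond 5 SD of the untreated control mean, on both duplicate plates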;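 also: plate controls were buffer only IC0 wells for no effect and SID17386958 at its maximal inhibitory level for full effect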
# * = called active by the depositor; i = inactive; . = no result given.
SMILES,hERG protect,KCNQ1 inh,Kir21 inh,KCNK3 block,KCNK9 inh,KCNQ1 act,KCNK9 inh conf,Kir2-1 spec,HEK293 Tl ctr
Cc1ccc(C(=O)NC(=S)N2CCN(c3ccccc3F)CC2)cc1,-9,i,-0.12,i,i,i,.,.,.
Cc1cc2c(=O)n(Cc3ccco3)c(SCC(=O)N3CCCc4ccccc43)nc2s1,-2,i,1.7,i,i,i,i,i,i
O=C(Nc1ccc(F)cc1F)c1sccc1SCc1cccc(C(F)(F)F)c1,-14,8*,-1.7,i,-12*,i,68%*,42%*,50%*
CC(C)C(=O)NC(c1ccc(Cl)cc1Cl)c1ccc2cccnc2c1O (stereo not drawn),-8,i,-0.18,i,i,i,i,i,28%*
O=C(N[C@@H](Cc1ccc(Br)cc1)C(=O)O)OCC1c2ccccc2-c2ccccc21,-5,i,-0.01,i,i,i,i,i,i
COC(=O)c1cccnc1-n1c(=O)c2cccnc2n(Cc2cccc(C(F)(F)F)c2)c1=O,-12,i,-0.09,i,i,i,.,.,.
CC(=O)Nc1cccc(NC(=O)c2cccc(OCc3ccccc3)c2)c1,-9,i,0.04,i,i,i,.,.,.
Brc1ccccc1-c1nnc2sc(Cc3ccccc3)nn12,-5,i,1.4,i,-15*,i,36%*,i,26%*
Fc1ccc(C2c3[nH]c4ccccc4c3CCN2Cc2ccoc2)cc1 (stereo not drawn),-9,i,-1.7,i,i,i,i,i,i
NS(=O)(=O)c1ccc(CCNC(=O)CSc2nc3ccccc3c(=O)n2CC2CCCO2)cc1 (stereo not drawn),-10,i,-0.03,i,i,i,.,.,.
COc1ccc(C(C)(C)C)cc1NC(=O)CNc1cccc2ccccc12,-14,i,-0.67,i,i,i,i,i,i
COc1ccc(C(=O)C(c2ccccc2)N2CCOCC2)cc1 (stereo not drawn),-3,i,-1.7,i,i,i,.,.,.
C=C(C)COC(=O)c1ccccc1C(=O)OCC1(C)CO1 (stereo not drawn),.,.,.,i,.,.,.,.,.
COc1ccc(S(=O)(=O)N(C)C)cc1NCC(=O)Nc1ccc(Br)c(C)c1,-4,i,-0.19,i,i,i,.,.,.
Cc1cc(C)cc(CC2CC(=O)N(c3cc(C)on3)C2=O)c1 (stereo not drawn),-12,i,0.28,i,i,i,.,.,.
CCOC(=O)c1cc(CC)sc1NC(=O)CCC(=O)O,-2,i,0,i,i,i,.,.,.
COc1ccc(C)cc1NCc1cccc(OC)c1OC,-6,i,0.05,i,i,i,.,.,.
O=C(NCC1CCCO1)c1cc([N+](=O)[O-])ccc1Cl (stereo not drawn),-2,i,0.13,i,i,i,.,.,.
CCCCCCCCn1ccc(=N)cc1,-15,i,-0.52,i,i,i,.,.,.
O=c1c(Cc2ccc(Cl)cc2)c(O)ccn1Cc1cccc(Cl)c1,-10,i,-0.19,i,i,i,i,i,i
Cc1cc(C)nc(NCCCc2ccccc2)n1,-3,i,-0.4,i,i,i,.,.,.
CC(C)(C)OC(=O)COc1cc(O)c2c(=O)cc(-c3ccccc3)oc2c1,-10,10*,-0.92,i,-12*,i,43%*,i,34%*
CC(C)c1ccc(CN2CCN(S(=O)(=O)c3ccc(Cl)s3)CC2)cc1,.,.,.,i,.,.,.,.,.
Cc1sc(NC(=O)C2=COCCO2)c(C(N)=O)c1C,-2,i,-0.06,i,i,i,.,.,.
O=S(=O)(c1cccc(Br)c1)N1CCN(CCc2ccccc2)CC1,-12,i,0.38,i,i,i,i,i,i
SMILES,hERG protect,KCNQ1 inh,Kir21 inh,KCNK3 block,KCNK9 inh,KCNQ1 act,KCNK9 inh conf,Kir2-1 spec,HEK293 Tl ctr
N#Cc1c(NC(=O)c2ccc(Cn3cc(Br)cn3)o2)sc2c1CCCCC2,-8,i,0.3,i,i,i,.,.,.
CCC(=O)Nc1ccc(C(=O)NNC(=O)c2cc(OC)c(OC)c(OC)c2)cc1,-18,i,0,i,i,i,.,.,.
C/C(=N\NC(=O)c1ccn(C)n1)c1cccc(NC(=O)c2ccncc2)c1,-9,i,-0.08,i,i,i,.,.,.
COc1cc(SC)ccc1C(=O)NCCNC(=O)c1nonc1N,-8,i,0.05,i,i,i,.,.,.
C[C@H](CO)N1C[C@H](C)[C@@H](CN(C)S(=O)(=O)c2ccc(F)cc2)Oc2ccc(NC(=O)CCN3CCOCC3)cc2C1=O,.,.,.,i,.,.,.,.,.
CCCOP(=O)(c1ccccc1)c1ccccc1,-5,i,0.84,i,i,i,.,.,.
O=C(CCSc1ccc(Cl)cc1)N1CCCCCC1,-7,i,-1.2,i,i,i,i,i,i
COc1ccc2c(c1)C=C(CN1CCC(CO)(CCc3ccccc3)CC1)CO2,-11,i,0.78,i,i,i,.,.,.
Cc1[nH]c2ccccc2c1C(=O)C(=O)N1CCN(c2ccccc2Cl)CC1,-12,i,1.2,i,i,i,.,.,.
CCC[C@@H]1CCCO[C@@](C(=O)NCc2ccc(S(C)(=O)=O)cc2)(C(F)(F)F)C1,-3,i,0.06,i,i,i,.,.,.
O=C(CSc1ccc(Br)c2cccc(Cl)c12)Nc1ccc(S(=O)(=O)Nc2nccs2)cc1,-9,i,-0.36,i,i,i,i,i,i
Cc1ccc(C)c(S(=O)(=O)NCC(c2ccco2)N2CCc3ccccc3C2)c1 (stereo not drawn),-8,i,-0.23,i,-11*,i,48%*,i,41%*
COc1ccc(/C=C/C(=O)c2ccccc2)cc1COc1ccc(F)cc1,-5,i,0.57,i,-13*,i,70%*,28%*,55%*
Cc1ccc(COn2c(-c3ccc(Cl)cc3)nc3ccc([N+](=O)[O-])cc32)cc1,-7,i,0.21,i,i,i,.,.,.
